Mdm2-MdmX inh: inhibitors of human Mdm2/MdmX interaction | SaOS-2 split-luciferase Mdm2/MdmX complementation, luminescence | O15151+Q00987 | inhibition, % at 8 µM | 330,000 compounds, 3% hits;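 active = inhibition of at least 50% at 8 µM in the primary screen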
Beta cell apopt: blocks beta cell apoptosis | INS-1E cytokine-induced death, ATP luminescence, 48 h; percent of positive-control rescue, neutral wells zero | protection from apoptosis, % (no concentration beside the values) | 300,000 compounds, 0.8% hits | AID 435005;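 active = Every replicate reaches about 75%, or at least half do and their mean reaches it too, limit read from the data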;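 note: 0% = cytokine-treated negative control wells and 100% = positive control rescue; higher means more ATP so stronger rescue from cytokine killing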
CSC inhib: blocks cancer stem cells; AID 2717; inhibition, % at 7.5 µM; 300,000 compounds, 1.1% hits; cancer stem cell-like cells viability, luminescence; in the data active = inhibition above about 75%; tested in HMLE shEcad cells
SKKanGAS inh: SKKanGAS growth inhibition | 300,000 compounds, 1.3% hits | inhibition, % at 7.5 µM | S. pyogenes SKKanGAS, kanamycin growth, BacTiter-Glo, 6 h;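 active = mean replicate score, as percent of positive control median, at least 50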;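 note: strain carries kanamycin resistance gene driven by streptokinase promoter and grows in 40 µg/ml kanamycin; loss of luminescence reflects streptokinase promoter inhibition or plain growth inhibition; 0% = median of DMSO wells and 100% = positive control at its reference dose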
T cruzi repl: T. cruzi replication inhibition | inhibition, % (no concentration beside the values) | 300,000 compounds, 1.4% hits | T. cruzi beta-gal in NIH3T3, luminescence, 90 h;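 active = mean inhibition across valid replicates above about 55%, limit read from the data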;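 note: signal also drops with host cell toxicity which is not excluded here; 0% = plate median of DMSO wells and 100% = zero luminescence signal; higher percent means less beta-gal luminescence so fewer parasites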
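Material: NIH/3T3 host cells with β-galactosidase reporter T. cruzi; Input: 5,000 host fibroblasts per well; Medium: DMEM, 2% fetal bovine serum; Compound: 50 nL DMSO compound solution per well; Schedule: 3 h host attachment, then at least 90 h co-culture; Detection: luminescent β-galactosidase signal after 60 min lysis.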
L major viab: inhibitors of Leishmania major promastigote growth; 200,000 compounds, 9% hits; inhibition, % at 10 µM; Leishmania major promastigotes, resazurin fluorescence viability; AID 1063; in the data active = inhibition above about 50%;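 note: promastigotes grown with compound for 44 hours at 28 °C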
Mdm2 MdmX conf: human Mdm2/MdmX binding inhibition, confirmed. shares compounds with Mdm2-MdmX inh. luminescent assay. inhibition, % at 8 µM. 10,000 compounds, 55% hits. AID 489028; in the data active = inhibition above about 40%
Full FLuc ctr: counter-screen for Mdm2/MdmX inhibitors: full-length luciferase; shares compounds with Mdm2-MdmX inh; SaOS-2 full-length luciferase counterscreen, luminescence; inhibition, % at 8 µM; 6,200 compounds, 77% hits; AID 504607;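 active = mean inhibition at 8 µM reaching about 37%, which flags the compound as non-specific, limit read from the data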;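 note: p53-null SaOS-2 cells with luciferase driven by a doxycycline-inducible promoter; compound on cells about two nights before reading with doxycycline added after day one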
The depositor's hits bear a star; · = no result shown. This is a sample that favours compounds with a hit; in the whole collection about 9.4% have one here.

SMILES	Mdm2-MdmX inh	Beta cell apopt	CSC inhib	SKKanGAS inh	T cruzi repl	L major viab	Mdm2 MdmX conf	others
COc1cc(-c2nc3c[n+](CC(=O)c4ccccc4)ccc3n2C)cc(OC)c1OC	20	-9	-4	-2	-7	-3	·
COc1ccccc1N(Cc1ccccc1)S(=O)(=O)c1cccc(C(=O)NC2CC(C)(C)NC(C)(C)C2)c1	97*	13	17	-3	53	·	64*	Full FLuc ctr=72*
Nc1ccc(C(=O)OCCCc2nc3cc4ccccc4cc3[nH]2)cc1	65*	-1	17	6	-5	·	22	Full FLuc ctr=94*
CCC(=O)c1cn([C@H](CCC(OC)OC)CC(=O)OC(C)(C)C)cc1CC	10	-9	-2	-3	-14	·	·
CC(OC(=O)/C=C/c1ccc2ccccc2n1)C(=O)Nc1ccc(S(N)(=O)=O)cc1 (centres undefined)	72*	-12	27	1	-11	·	49*	Full FLuc ctr=66*
Cc1ccc(-c2csc(NCCn3c(C)nc4cc(C(F)(F)F)ccc43)n2)cc1	20	0	29	·	·	·	·
Cc1cccc2cc(C#N)c(SCC(=O)NNC(=O)Cc3ccccc3)nc12	78*	0	-7	-2	3	-3	-2
Cc1cc(C)c2nc(C(F)(F)F)c(C#N)c(N)c2c1	71*	-8	-2	-5	3	0	86*	Full FLuc ctr=55*
C=CCSc1cc(C)nc2c(-c3ccc(Cl)cc3)c(C)nn12	37	18	15	2	22	-2	·
COc1ccc(C2c3ccc4ccccc4c3Oc3ncn(CCCN(C)C)c(=N)c32)cc1 (centres undefined)	100*	112*	105*	4	42	·	100*	Full FLuc ctr=51*
O=C(NC1CCCCCCC1)c1ccccc1O	-22	2	10	10	-11	47	·
COc1cc(OC)c(OC)cc1/C=N/Nc1nc2ccccc2[nH]1	24	-3	-15	-7	-25	·	·
Cc1ccc(S(=O)(=O)Cc2nnnn2-c2ccccc2)cc1	-13	1	-12	-1	-15	·	·
COc1cc(-c2nc3ccc(N4CCN(C)CC4)cc3[nH]2)cc(OC)c1OC	79*	0	-10	-3	21	14	65*	Full FLuc ctr=73*
Cc1ccn2c(NC3CCCCC3)c(-c3cccc(SC4CCCCC4)c3)nc2c1	91*	7	100*	·	·	·	0
Cc1cc(C)cc(NC(=O)CSc2nc3nc(C)cc(C)n3n2)c1	9	0	-6	·	·	·	·
Cc1cccn(Cc2c(Cl)cccc2Cl)c1=O	13	·	1	-7	-13	·	·
O=C1NC[C@@H](c2ccccc2)OC(=O)[C@@H](Cc2ccc(F)cc2)CC/C=C/C[C@H]1CC(=O)N(CCO)Cc1ccccc1	62*	9	18	·	·	·	47*	Full FLuc ctr=53*
CCN(CC)c1ccc(C(=O)OCC(=O)Nc2cc3oc4ccccc4c3cc2OC)cc1	51*	2	·	-7	-5	-3	26
CC1CCCc2sc3ncn(N)c(=N)c3c21 (centres undefined)	27	-8	22	0	-2	8	·
O=C(CC(Nc1ccc(Cl)cc1Cl)C(=O)O)c1ccccc1 (centres undefined)	71*	-1	-11	-5	-1	·	80*	Full FLuc ctr=63*
COCCn1c(C)cc(C(=O)CSc2nnc(C)s2)c1C	52*	-5	-23	0	-8	-2	62*	Full FLuc ctr=48*
Cc1ccc(-c2nnc(Nc3ccc(CC(N)=O)cc3)c3ccccc23)cc1S(N)(=O)=O	-14	5	-10	-5	8	·	·
CC1(C)CC(=O)c2c(nc3ccccc3c2N)C1	-15	0	-12	-3	11	47	·
COc1ccc(-c2csc(NC(=O)CSc3nc4ccccc4c(=O)[nH]3)n2)cc1	51*	-2	·	12	-1	·	-9

Source: PubChem BioAssay
